According to ChEMBL document CHEMBL5724801, “EUbOPEN Chemogenomics Library - Multiplex” (2024):
Several values for one entry are separate records, joined by “and”; a condition that tells them apart may be missing. Equal values may be shown once.

Columns and labels:
Fibroblast = assay: Multiplex assay against human fibroblast; assay type: toxicity, cell-based
Method in brief: (§1)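 Live cells carried four stains from seeding: Hoechst33342, BioTracker Green Microtubule Cytoskeleton Dye, MitoTracker Red and Annexin V Alexa Fluor 680. They were imaged on a CQ1 microscope at 37°C and 5% CO2 after compound addition. Using CellPathfinder machine-learning gating, cells were split into Hoechst high-intensity objects or normal cells, normal cells into healthy, pyknosed or fragmented nuclei, and pyknosed cells into mitotic or apoptotic; tubulin, mitochondrial-mass and membrane-permeability phenotypes are per cents of healthy-nucleus cells.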

HEK-293T = assay: Multiplex assay against HEK293T; assay type: toxicity, cell-based; details: human; method in brief: as §1
[1] = 12 h, 1 µM, compound concentration 1 uM
[2] = 12 h, 10 µM, compound concentration 10 uM
[3] = 24 h, 1 µM, compound concentration 1 uM
[4] = 24 h, 10 µM, compound concentration 10 uM
[5] = 48 h, 1 µM, compound concentration 1 uM
[6] = 48 h, 10 µM, compound concentration 10 uM

SMILES: COc1ccc2c(c1)C(C(=O)N(Cc1ccc(N(C)C)cc1)c1ccc(C(C)C)cc1)CCC2.Cl (stereo not drawn)
- Population Apoptotic (%) (Fibroblast; [1]): 57% and 45%
- Population Fragmented Nuclei (%) (Fibroblast; [1]): 15% and 20%
- Population Healthy Nuclei (%) (Fibroblast; [1]): 72% and 55%
- Population Hoechst High Intensity Objects (%) (Fibroblast; [1]): 1% and 5%
- Population Membrane Permeable-Phenotype (%) (Fibroblast; [1]): 1% and 5%
- Population Mitochondria Different-Phenotype (%) (Fibroblast; [1]): 7% and 15%
- Population Mitotic Cells (%) (Fibroblast; [1]): 42% and 54%
- Population Normal (%) (Fibroblast; [1]): 98% and 94%
- Population Pyknosed Nuclei (%) (Fibroblast; [1]): 11% and 23%
- Population Tubulin-Different-Phenotype (%) (Fibroblast; [1]): 22% and 57%
- Total Cell Count (Fibroblast; [1]): 163 and 138
- Population Apoptotic (%) (Fibroblast; [2]): 58% and 53%
- Population Fragmented Nuclei (%) (Fibroblast; [2]): 17% and 38%
- Population Healthy Nuclei (%) (Fibroblast; [2]): 69% and 51%
- Population Hoechst High Intensity Objects (%) (Fibroblast; [2]): 1% and 2%
- Population Membrane Permeable-Phenotype (%) (Fibroblast; [2]): 0% and 6%
- Population Mitochondria Different-Phenotype (%) (Fibroblast; [2]): 12% and 14%
- Population Mitotic Cells (%) (Fibroblast; [2]): 41% and 46%
- Population Normal (%) (Fibroblast; [2]): 98% and 97%
- Population Pyknosed Nuclei (%) (Fibroblast; [2]): 13% and 10%
- Population Tubulin-Different-Phenotype (%) (Fibroblast; [2]): 67% and 77%
- Total Cell Count (Fibroblast; [2]): 181 and 148
- Population Apoptotic (%) (Fibroblast; [3]): 55%
- Population Fragmented Nuclei (%) (Fibroblast; [3]): 11% and 19%
- Population Healthy Nuclei (%) (Fibroblast; [3]): 77% and 59%
- Population Hoechst High Intensity Objects (%) (Fibroblast; [3]): 1% and 3%
- Population Membrane Permeable-Phenotype (%) (Fibroblast; [3]): 0% and 2%
- Population Mitochondria Different-Phenotype (%) (Fibroblast; [3]): 5% and 11%
- Population Mitotic Cells (%) (Fibroblast; [3]): 44%
- Population Normal (%) (Fibroblast; [3]): 98% and 96%
- Population Pyknosed Nuclei (%) (Fibroblast; [3]): 11% and 20%
- Population Tubulin-Different-Phenotype (%) (Fibroblast; [3]): 25% and 41%
- Total Cell Count (Fibroblast; [3]): 156 and 136
- Population Apoptotic (%) (Fibroblast; [4]): 50% and 42%
- Population Fragmented Nuclei (%) (Fibroblast; [4]): 17% and 39%
- Population Healthy Nuclei (%) (Fibroblast; [4]): 72% and 55%
- Population Hoechst High Intensity Objects (%) (Fibroblast; [4]): 3% and 2%
- Population Membrane Permeable-Phenotype (%) (Fibroblast; [4]): 0% and 2%
- Population Mitochondria Different-Phenotype (%) (Fibroblast; [4]): 15% and 12%
- Population Mitotic Cells (%) (Fibroblast; [4]): 50% and 57%
- Population Normal (%) (Fibroblast; [4]): 96% and 97%
- Population Pyknosed Nuclei (%) (Fibroblast; [4]): 10% and 4%
- Population Tubulin-Different-Phenotype (%) (Fibroblast; [4]): 63% and 85%
- Total Cell Count (Fibroblast; [4]): 180 and 148
- Population Apoptotic (%) (Fibroblast; [5]): 66% and 52%
- Population Fragmented Nuclei (%) (Fibroblast; [5]): 17% and 26%
- Population Healthy Nuclei (%) (Fibroblast; [5]): 75% and 61%
- Population Hoechst High Intensity Objects (%) (Fibroblast; [5]): 1%
- Population Membrane Permeable-Phenotype (%) (Fibroblast; [5]): 1% and 5%
- Population Mitochondria Different-Phenotype (%) (Fibroblast; [5]): 3% and 13%
- Population Mitotic Cells (%) (Fibroblast; [5]): 33% and 47%
- Population Normal (%) (Fibroblast; [5]): 98%
- Population Pyknosed Nuclei (%) (Fibroblast; [5]): 6% and 12%
- Population Tubulin-Different-Phenotype (%) (Fibroblast; [5]): 27% and 46%
- Total Cell Count (Fibroblast; [5]): 180 and 152
- Population Apoptotic (%) (Fibroblast; [6]): 71% and 75%
- Population Fragmented Nuclei (%) (Fibroblast; [6]): 21% and 45%
- Population Healthy Nuclei (%) (Fibroblast; [6]): 71% and 52%
- Population Hoechst High Intensity Objects (%) (Fibroblast; [6]): 4% and 0%
- Population Membrane Permeable-Phenotype (%) (Fibroblast; [6]): 0% and 3%
- Population Mitochondria Different-Phenotype (%) (Fibroblast; [6]): 8%
- Population Mitotic Cells (%) (Fibroblast; [6]): 28% and 25%
- Population Normal (%) (Fibroblast; [6]): 95% and 99%
- Population Pyknosed Nuclei (%) (Fibroblast; [6]): 7% and 2%
- Population Tubulin-Different-Phenotype (%) (Fibroblast; [6]): 71% and 81%
- Total Cell Count (Fibroblast; [6]): 203 and 174
- Population Apoptotic (%) (HEK-293T; [1]): 30% and 43%
- Population Fragmented Nuclei (%) (HEK-293T; [1]): 6% and 5%
- Population Healthy Nuclei (%) (HEK-293T; [1]): 80% and 79%
- Population Hoechst High Intensity Objects (%) (HEK-293T; [1]): 7% and 4%
- Population Membrane Permeable-Phenotype (%) (HEK-293T; [1]): 0%
- Population Mitochondria Different-Phenotype (%) (HEK-293T; [1]): 39% and 61%
- Population Mitotic Cells (%) (HEK-293T; [1]): 70% and 56%
- Population Normal (%) (HEK-293T; [1]): 92% and 95%
- Population Pyknosed Nuclei (%) (HEK-293T; [1]): 13% and 14%
- Population Tubulin-Different-Phenotype (%) (HEK-293T; [1]): 27% and 23%
- Total Cell Count (HEK-293T; [1]): 413 and 330
- Population Apoptotic (%) (HEK-293T; [2]): 60% and 63%
- Population Fragmented Nuclei (%) (HEK-293T; [2]): 9% and 4%
- Population Healthy Nuclei (%) (HEK-293T; [2]): 78% and 77%
- Population Hoechst High Intensity Objects (%) (HEK-293T; [2]): 10% and 6%
- Population Membrane Permeable-Phenotype (%) (HEK-293T; [2]): 0%
- Population Mitochondria Different-Phenotype (%) (HEK-293T; [2]): 60% and 75%
- Population Mitotic Cells (%) (HEK-293T; [2]): 39% and 36%
- Population Normal (%) (HEK-293T; [2]): 89% and 93%
- Population Pyknosed Nuclei (%) (HEK-293T; [2]): 11% and 17%
- Population Tubulin-Different-Phenotype (%) (HEK-293T; [2]): 64% and 57%
- Total Cell Count (HEK-293T; [2]): 383 and 361
- Population Apoptotic (%) (HEK-293T; [3]): 31% and 60%
- Population Fragmented Nuclei (%) (HEK-293T; [3]): 9% and 7%
- Population Healthy Nuclei (%) (HEK-293T; [3]): 81% and 79%
- Population Hoechst High Intensity Objects (%) (HEK-293T; [3]): 3% and 6%
- Population Membrane Permeable-Phenotype (%) (HEK-293T; [3]): 0%
- Population Mitochondria Different-Phenotype (%) (HEK-293T; [3]): 20% and 33%
- Population Mitotic Cells (%) (HEK-293T; [3]): 68% and 40%
- Population Normal (%) (HEK-293T; [3]): 96% and 93%
- Population Pyknosed Nuclei (%) (HEK-293T; [3]): 8% and 13%
- Population Tubulin-Different-Phenotype (%) (HEK-293T; [3]): 13% and 11%
